Data taken from ChEMBL document CHEMBL3085707, “Solution-phase microwave assisted parallel synthesis of N,N'-disubstituted thioureas derived from benzoic acid: biological evaluation and molecular docking studies” (Eur J Med Chem, 2013).
Activity calls are given as the source filed them. No cut-off for these calls is given here.

Key:
Saccharomyces cerevisiae = experiment: Antifungal activity against Saccharomyces cerevisiae after 24 to 48 hrs by agar well diffusion method; type: functional
In short: (§1)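 Agar well diffusion: 20 mL inoculum added to molten potato dextrose agar and pour-plated, with 6 mm wells cut by cork borer after setting. Inhibition zone measured in mm and scored from + (<1 mm) to ++++ (>6 mm). 2% DMSO in screen medium was the negative control; fluconazole and terbinafine were separate positive controls.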

Urease = Urease (Canavalia ensiformis, UniProt P07374); experiment: Inhibition of jack bean urease assessed as ammonia production after 30 mins by indophenol method
Sequence of Urease (P07374 whole entry): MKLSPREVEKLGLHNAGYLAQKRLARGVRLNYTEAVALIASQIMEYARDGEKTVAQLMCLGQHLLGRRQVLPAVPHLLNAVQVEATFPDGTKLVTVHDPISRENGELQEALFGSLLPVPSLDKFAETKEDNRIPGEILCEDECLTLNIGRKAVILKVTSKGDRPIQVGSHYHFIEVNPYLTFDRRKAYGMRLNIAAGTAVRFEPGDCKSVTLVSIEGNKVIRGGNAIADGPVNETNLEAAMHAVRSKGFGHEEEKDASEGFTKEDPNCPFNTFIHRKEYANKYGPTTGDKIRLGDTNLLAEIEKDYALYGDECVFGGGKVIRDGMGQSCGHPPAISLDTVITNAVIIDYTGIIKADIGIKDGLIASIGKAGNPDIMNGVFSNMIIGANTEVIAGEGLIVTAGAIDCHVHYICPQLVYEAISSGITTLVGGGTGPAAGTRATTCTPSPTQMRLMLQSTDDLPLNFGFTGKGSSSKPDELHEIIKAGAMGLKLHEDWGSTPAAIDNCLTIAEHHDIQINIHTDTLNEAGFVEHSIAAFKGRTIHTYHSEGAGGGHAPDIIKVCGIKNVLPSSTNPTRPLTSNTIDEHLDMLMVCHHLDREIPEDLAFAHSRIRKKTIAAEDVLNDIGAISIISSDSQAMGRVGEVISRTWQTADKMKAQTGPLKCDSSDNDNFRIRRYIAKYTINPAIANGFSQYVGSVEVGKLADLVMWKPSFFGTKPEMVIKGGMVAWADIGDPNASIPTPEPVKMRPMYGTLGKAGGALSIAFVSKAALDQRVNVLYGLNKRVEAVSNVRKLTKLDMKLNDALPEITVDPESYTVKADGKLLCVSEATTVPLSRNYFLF
In short: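 Indophenol (Weatherburn) ammonia read-out. Enzyme (5 U/mL) and test compound in buffer of 100 mM urea, 1 mM EDTA, 10 mM K2HPO4 and 10 mM […] at pH 8.2, incubated 30 min at 37 °C. Phenol and alkali reagents (NaOH, 0.1% active chloride NaOCl) then added; absorbance read by microplate reader. Run in triplicate; thiourea and acetohydroxamic acid as reference inhibitors.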

[1] = tested on: Radical scavenging activity; experiment: Antioxidant activity assessed as DPPH free radical scavenging activity after 30 mins; type: functional
Aspergillus niger = experiment: Antifungal activity against Aspergillus niger after 24 to 48 hrs by agar well diffusion method; type: functional; in short: as §1
Aspergillus flavus = experiment: Antifungal activity against Aspergillus flavus after 24 to 48 hrs by agar well diffusion method; type: functional; in short: as §1
Candida tropicalis = experiment: Antifungal activity against Candida tropicalis after 24 to 48 hrs by agar well diffusion method; type: functional; in short: as §1
[2] = tested on: Radical scavenging activity; experiment: Antioxidant activity assessed as DPPH free radical scavenging activity at 1 mM after 30 mins; type: functional
[3] = target: Urease (Canavalia ensiformis) (UniProt P07374); experiment: Competitive inhibition of jack bean urease by Lineweaver-Burk plot analysis
Sequence of Urease (Canavalia ensiformis) (P07374 whole entry, looked up): as the sequence (P07374 whole entry) above
In short: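 Urease kinetics by the Weatherburn method: buffer of 100 mM urea, 1 mM EDTA, 10 mM K2HPO4 and 10 mM […] at pH 8.2, with enzyme at 5 U/mL and inhibitor, incubated 30 min at 37 °C. Inhibitor was used at 0, 0.05 and 0.5 mM. Vmax and Km were taken from Lineweaver-Burk plots.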

Structure (SMILES) | inhibition zone (IZ) (Saccharomyces cerevisiae) | IC50 (Urease) [µM] | IC50 [1] [µM] | inhibition zone (IZ) (Aspergillus niger) | inhibition zone (IZ) (Aspergillus flavus) | inhibition zone (IZ) (Candida tropicalis) | inhibition [2] [%] | inhibition [3]
O=C(NC(=S)Nc1ccc(Cl)cc1Cl)c1ccccc1 | 3 mm | 13.2 | 240 | 3 mm | 1 mm | 1 mm | – | –
O=C(NC(=S)Nc1c(Cl)c(Cl)cc(Cl)c1Cl)c1ccccc1 | 3 mm | 74.9 | – | 3 mm | 3 mm | 3 mm | 31 | –
O=C(NC(=S)Nc1cc(Cl)ccc1Cl)c1ccccc1 | <1 mm | 4.54 | 30.7 | <1 mm | <1 mm | <1 mm | – | –
Cc1cc(C)c(NC(=S)NC(=O)c2ccccc2)c(C)c1 | <1 mm | 8.11 | – | <1 mm | 1 mm | 1 mm | 24 | –
O=C(NC(=S)Nc1ccc(Cl)c(Cl)c1)c1ccccc1 | <1 mm | 5.51 | 70 | <1 mm | <1 mm | <1 mm | – | –
O=C(NC(=S)Nc1cccc(Cl)c1Cl)c1ccccc1 | <1 mm | 32.2 | 29.5 | <1 mm | <1 mm | <1 mm | – | –
COc1cccc(NC(=S)NC(=O)c2ccccc2)c1 | 3 mm | 12.8 | 805 | 3 mm | 3 mm | 3 mm | – | –
O=C(NC(=S)Nc1ccc(F)cc1)c1ccccc1 | 3 mm | 41.2 | – | 3 mm | 3 mm | 3 mm | 31 | –
O=C(NC(=S)Nc1ccccc1Cl)c1ccccc1 | <1 mm | 41.2 | – | <1 mm | <1 mm | <1 mm | 26 | –
CCCCc1ccc(NC(=S)NC(=O)c2ccccc2)cc1 | <1 mm | 47.2 | 676 | <1 mm | <1 mm | <1 mm | – | –
OC(Cn1cncn1)(Cn1cncn1)c1ccc(F)cc1F [FLUCONAZOLE] | 3 mm | – | – | 3 mm | 3 mm | 3 mm | – | –
CN(C/C=C/C#CC(C)(C)C)Cc1cccc2ccccc12 [TERBINAFINE] | 3 mm | – | – | 3 mm | 3 mm | 3 mm | – | –
O=C(NC(=S)NC1CCCCC1)c1ccccc1 | <1 mm | 53.2 | – | <1 mm | <1 mm | <1 mm | 28 | –
COc1ccc(O)c(C(C)(C)C)c1.COc1ccc(O)cc1C(C)(C)C [BUTYLATED HYDROXYANISOLE] | – | – | 28.2 | – | – | – | – | –
O=C(NC(=S)NCc1ccccc1Cl)c1ccccc1 | <1 mm | 35.3 | – | <1 mm | <1 mm | <1 mm | 36 | –
O=C(NC(=S)Nc1cccc(F)c1)c1ccccc1 | 1 mm | 3.52 | – | 1 mm | <1 mm | <1 mm | 38 | –

Structure (SMILES) | inhibition zone (IZ) (Saccharomyces cerevisiae) | IC50 (Urease) [µM] | IC50 [1] [µM] | inhibition zone (IZ) (Aspergillus niger) | inhibition zone (IZ) (Aspergillus flavus) | inhibition zone (IZ) (Candida tropicalis) | inhibition [2] [%] | inhibition [3]
Cc1ccc(NC(=S)NC(=O)c2ccccc2)cc1 | 1 mm | 6.23 | 23.3 | 1 mm | 1 mm | 1 mm | – | –
NC(N)=S [THIOUREA] | – | 22.3 | – | – | – | – | – | –
O=C(NC(=S)Nc1ccc(C(F)(F)F)cc1)c1ccccc1 | 3 mm | 12.2 | 114 | 3 mm | 3 mm | 3 mm | – | –
O=C(NC(=S)Nc1cccc(Cl)c1)c1ccccc1 | <1 mm | 27.3 | – | <1 mm | <1 mm | <1 mm | 21 | –
O=C(NC(=S)Nc1cc(Cl)cc(Cl)c1)c1ccccc1 | <1 mm | 18.4 | 27 | <1 mm | <1 mm | <1 mm | – | –
Cc1cccc(NC(=S)NC(=O)c2ccccc2)c1C | <1 mm | 3.17 | – | <1 mm | <1 mm | <1 mm | 27 | –
O=C(NC(=S)Nc1ccc(Cl)cc1)c1ccccc1 | 1 mm | 35.3 | 265 | 1 mm | 1 mm | 1 mm | – | –
CCCOC(=O)c1cc(O)c(O)c(O)c1 [PROPYL GALLATE] | – | – | 40.8 | – | – | – | – | –
O=C(NC(=S)Nc1cccc(C(F)(F)F)c1)c1ccccc1 | 3 mm | 39.6 | – | 3 mm | 1 mm | 1 mm | 34 | –
O=C(NC(=S)Nc1ccccc1)c1ccccc1 [N-(PHENYLCARBAMOTHIOYL)BENZAMIDE] | inactive | 14.1 | 769 | inactive | inactive | inactive | – | –
O=C(NC(=S)Nc1ccccc1C(F)(F)F)c1ccccc1 | 1 mm | 38.2 | – | 1 mm | 3 mm | 3 mm | 38 | –
O=C(NC(=S)Nc1c(Cl)cc(Cl)cc1Cl)c1ccccc1 | 3 mm | 1.67 | – | 3 mm | 3 mm | 3 mm | 19 | Active
O=C(NC(=S)NCc1ccccc1)c1ccccc1 | inactive | 27.4 | – | inactive | inactive | inactive | 22 | –
O=C(NC(=S)Nc1ncccn1)c1ccccc1 | <1 mm | 8.21 | 276 | <1 mm | inactive | inactive | – | –
O=C(NC(=S)Nc1c(Cl)cccc1Cl)c1ccccc1 | 1 mm | 4.27 | – | 1 mm | 1 mm | 1 mm | 29 | –
